Reference: ChEMBL document CHEMBL1154787, “Enaminonitrile in heterocyclic synthesis: synthesis and antimicrobial evaluation of some new pyrazole, isoxazole and pyrimidine derivatives incorporating a benzothiazole moiety” (2009)
Values after ≈ are worked out from the molar mass of the structure shown.

Assays:
Assay type in all cases: functional
Pseudomonas aeruginosa [1] = assay: Antibacterial activity against Pseudomonas aeruginosa after 24-48 hrs by microdilution susceptibility test
Summary of the method: (§1)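 MIC by twofold serial dilution in wells, tested only for compounds giving inhibition zones >10 mm; microbial suspensions at 10⁶ CFU/mL inoculated into wells, incubated at 36 °C for 24–48 h, then MIC read.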

Bacillus subtilis [2] = assay: Antibacterial activity against Bacillus subtilis after 24-48 hrs by microdilution susceptibility test; summary of the method: as §1
Escherichia coli [3] = assay: Antibacterial activity against Escherichia coli after 24-48 hrs by microdilution susceptibility test; summary of the method: as §1
Bacillus thuringiensis [4] = assay: Antibacterial activity against Bacillus thuringiensis assessed as zone of inhibition diameter at 1 mg/mL after 24 hrs […]; settings: read-out: DIZ
Summary of the method: (§2)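 Agar diffusion: 5 mm sterile filter-paper disks loaded with test compound in DMF (1 mg/mL) placed on agar seeded with the bacterium, in triplicate; DMF alone as control; incubated 37 °C for 24 h; mean inhibition-zone diameter recorded in mm.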

Bacillus thuringiensis [5] = assay: Antibacterial activity against Bacillus thuringiensis after 24-48 hrs by microdilution susceptibility test; summary of the method: as §1
Escherichia coli [6] = assay: Antibacterial activity against Escherichia coli assessed as zone of inhibition diameter at 1 mg/mL after 24 hrs […]; settings: read-out: DIZ; summary of the method: as §2
Bacillus subtilis [7] = assay: Antibacterial activity against Bacillus subtilis assessed as zone of inhibition diameter at 1 mg/mL after 24 hrs […]; settings: read-out: DIZ; summary of the method: as §2
Pseudomonas aeruginosa [8] = assay: Antibacterial activity against Pseudomonas aeruginosa assessed as zone of inhibition diameter at 1 mg/mL after 24 hrs […]; settings: read-out: DIZ; summary of the method: as §2
Fusarium oxysporum [9] = assay: Antifungal activity against Fusarium oxysporum after 24-48 hrs by microdilution susceptibility test; summary of the method: as §1
Botrytis fabae = assay: Antifungal activity against Botrytis fabae after 24-48 hrs by microdilution susceptibility test; summary of the method: as §1
Fusarium oxysporum [10] = assay: Antifungal activity against Fusarium oxysporum assessed as zone of inhibition diameter at 1 mg/mL after 48 hrs […]; settings: read-out: DIZ
Summary of the method: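 Agar diffusion: 5 mm sterile filter-paper disks loaded with test compound in DMF (1 mg/mL) placed on agar seeded with the fungus, in triplicate; DMF alone as control; incubated at 37 °C for fungal plates; mean inhibition-zone diameter recorded in mm.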

Row | Compound | MIC (Pseudomonas aeruginosa [1]) [mg/L] | MIC (Bacillus subtilis [2]) [mg/L] | MIC (Escherichia coli [3]) [mg/L] | zone of inhibition at 1000 µg/mL (Bacillus thuringiensis [4]) [mm] | MIC (Bacillus thuringiensis [5]) [mg/L] | zone of inhibition at 1000 µg/mL (Escherichia coli [6]) [mm] | zone of inhibition at 1000 µg/mL (Bacillus subtilis [7]) [mm] | zone of inhibition at 1000 µg/mL (Pseudomonas aeruginosa [8]) [mm] | MIC (Fusarium oxysporum [9]) [mg/L] | MIC (Botrytis fabae) [mg/L] | zone of inhibition at 1000 µg/mL (Fusarium oxysporum [10]) [mm]
1 | N#C/C(=C\NN)C(=O)Nc1nc2ccccc2s1 | 25 (≈ 96.4 µM) | 100 (≈ 386 µM) | 25 (≈ 96.4 µM) | 19 | 50 (≈ 193 µM) | 25 | 13 | 25 | 50 (≈ 193 µM) | 6.25 (≈ 24.1 µM) | 19
2 | N#Cc1cncn(-c2nc3ccccc3s2)c1=O | 50 (≈ 197 µM) | 12.5 (≈ 49.2 µM) | 50 (≈ 197 µM) | 19 | 50 (≈ 197 µM) | 19 | 31 | 19 | 50 (≈ 197 µM) | 12.5 (≈ 49.2 µM) | 19
3 | Nc1[nH]ncc1C(=O)Nc1nc2ccccc2s1 | 12.5 (≈ 48.2 µM) | 12.5 (≈ 48.2 µM) | 12.5 (≈ 48.2 µM) | 19 | 50 (≈ 193 µM) | 31 | 31 | 31 | 6.25 (≈ 24.1 µM) | 3.12 (≈ 12.1 µM) | 37
4 | CN(C)/C=C(\C#N)C(=O)Nc1nc2ccccc2s1 | 50 (≈ 184 µM) | 100 (≈ 367 µM) | 100 (≈ 367 µM) | 25 | 25 (≈ 91.8 µM) | 13 | 13 | 19 | 25 (≈ 91.8 µM) | 25 (≈ 91.8 µM) | 25
5 | N#C/C(=C\NNc1ccccc1)C(=O)Nc1nc2ccccc2s1 | 25 (≈ 74.5 µM) | 100 (≈ 298 µM) | 12.5 (≈ 37.3 µM) | 19 | 50 (≈ 149 µM) | 31 | 13 | 25 | 12.5 (≈ 37.3 µM) | 6.25 (≈ 18.6 µM) | 31
6 | NC1=Nc2ccccc2NC=C1C(=O)Nc1nc2ccccc2s1 | 6.25 (≈ 18.6 µM) | 6.25 (≈ 18.6 µM) | 25 (≈ 74.5 µM) | 31 | 12.5 (≈ 37.3 µM) | 25 | 37 | 37 | 25 (≈ 74.5 µM) | 12.5 (≈ 37.3 µM) | 25
7 | OC(Cn1cncn1)(Cn1cncn1)c1ccc(F)cc1F [FLUCONAZOLE] |  |  |  |  |  |  |  |  | 3.12 (≈ 10.2 µM) | 3.12 (≈ 10.2 µM) | 43
8 | N#C/C(=C/N)C(=O)Nc1nc2ccccc2s1 | 100 (≈ 409 µM) | 100 (≈ 409 µM) | 25 (≈ 102 µM) | 19 | 50 (≈ 205 µM) | 25 | 13 | 13 | 12.5 (≈ 51.2 µM) | 6.25 (≈ 25.6 µM) | 31
